# Source: ChEMBL document CHEMBL1125649, “Synthesis and antitumor activity of structural analogues of the epipodophyllotoxins” (J Med Chem, 1991)
# Columns and labels:
# Assay type in all cases: functional, cell-based
# A549 = test: Growth inhibition of A549 (human lung carcinoma) cell line.
# In short: (§1)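 Cells from ATCC, grown in RPMI 1640 with 10% fetal calf serum. Compounds dissolved in DMSO, diluted in Earle's balanced salt solution then medium, 2-fold serial dilutions, each in triplicate versus triplicate drug-free controls. 2.5 × 10^3 cells per well, 72 h at 37 °C, 5% CO2. MTT added for 90 min, DMSO solubilization, absorbance at 570 nm. IC50 = 50% absorbance reduction versus control, by linear regression of dose-response curves.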
# HT-29 = test: Growth inhibition of HT-29 (human colon adenocarcinoma) cell line.; in short: as §1
# P388 = test: Growth inhibition of P388-D1 (murine leukemia) cell line.; settings: Mus musculus; in short: as §1
Compound,IC50 (A549) [µg/mL],IC50 (HT-29) [µg/mL],IC50 (P388) [µg/mL]
COc1cc([C@H]2C[C@H](OC3CCCCC3)c3cc4c(cc32)OCO4)cc(OC)c1O,9.7,8.6,6.6
COc1cc([C@H]2C[C@@H](OC3CCCCC3)c3cc4c(cc32)OCO4)cc(OC)c1O,12,10.3,7.9
COc1cc([C@H]2C[C@H](O)c3cc4c(cc32)OCO4)cc(OC)c1O,9.9,12,4.2
COc1cc([C@@H]2c3cc4c(cc3[C@@H](O[C@@H]3O[C@@H]5CO[C@@H](C)O[C@H]5[C@H](O)[C@H]3O)[C@H]3COC(=O)[C@H]23)OCO4)cc(OC)c1O [ETOPOSIDE],1.03,1.7,0.063
COc1cc(C2CC(=O)c3cc4c(cc32)OCO4)cc(OC)c1O (stereo not given),19.4,19.2,1.7
COc1cc([C@H]2C[C@@H](OC)c3cc4c(cc32)OCO4)cc(OC)c1O,1.1,3.2,0.57
COc1cc(C2CC(=O)c3cc4c(cc32)OCO4)cc(OC)c1OC (stereo not given),2.9,2.9,1.1
COc1cc([C@@H]2c3cc4c(cc3[C@]3(CO)COC(=O)[C@H]23)OCO4)cc(OC)c1OC,1.2,1.2,0.59
COc1cccc2c1C(=O)c1c(O)c3c(c(O)c1C2=O)C[C@@](O)(C(=O)CO)C[C@@H]3O[C@H]1C[C@H](N)[C@H](O)[C@H](C)O1 [DOXORUBICIN],0.053,0.11,0.017
COc1cc([C@H]2C[C@H](OC)c3cc4c(cc32)OCO4)cc(OC)c1O,46.9,41.5,8.1
COc1cc([C@@H]2c3cc4c(cc3[C@H](O)[C@@]23CCOC3=O)OCO4)cc(OC)c1O,> 50,> 50,> 50
COC(=O)[C@@]12CCO[C@@H]1c1cc3c(cc1[C@H]2c1cc(OC)c(OC)c(OC)c1)OCO3,11.9,17.4,5.7
COc1cc([C@H]2C[C@@H](O)c3cc4c(cc32)OCO4)cc(OC)c1OC,0.038,0.032,0.014
COc1cc([C@@H]2c3cc4c(cc3[C@]3(CO)COC(=O)[C@H]23)OCO4)cc(OC)c1O,12.5,12.2,8
COC(=O)[C@@]12CCO[C@@H]1c1cc3c(cc1[C@H]2c1cc(OC)c(O)c(OC)c1)OCO3,> 50,> 50,43
COc1cc([C@@H]2c3cc4c(cc3[C@H](O)[C@H]3COC(=O)[C@H]23)OCO4)cc(OC)c1OC [PODOFILOX],0.0043,0.0043,0.0013
COc1cc([C@H]2C[C@@H](O)c3cc4c(cc32)OCO4)cc(OC)c1O,0.76,2.1,0.53
COc1cc([C@@H]2c3cc4c(cc3[C@H](O)[C@@]23CCOC3=O)OCO4)cc(OC)c1OC,5.1,5.3,2.5
COc1cc([C@@H]2c3cc4c(cc3[C@@H](O)[C@@]23CCOC3=O)OCO4)cc(OC)c1O,48.2,> 50,16.8
COc1cc([C@H]2C[C@H](OC(C)(C)C)c3cc4c(cc32)OCO4)cc(OC)c1O,31.3,28.8,7.1
